This is an account of results in ChEMBL document CHEMBL1156566, “Investigations on the 4-quinolone-3-carboxylic acid motif. 1. Synthesis and structure-activity relationship of a class of human immunodeficiency virus type 1 integrase inhibitors” (J Med Chem, 2008).

Structures are written as SMILES.

Data set [1] addresses T1, Human immunodeficiency virus type 1 integrase (Human immunodeficiency virus 1, UniProt Q7ZJM1). As to the kind of experiment: Inhibition of HIV1 integrase by overall integration assay.
Data set [2] has as its target T1, Human immunodeficiency virus type 1 integrase. As to the kind of experiment: Inhibition of HIV1 integrase DNA strand transfer activity.
Data set [3] deals with Human immunodeficiency virus 1. As to the kind of experiment: Antiviral activity against HIV1 3B in MT4 cells assessed as inhibition of virus-induced cytopathic effect by MTT assay. In kind it is functional, organism-based. Particulars: Human immunodeficiency virus 1, 3B. The procedure, abridged: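 Human lymphocyte MT-4 cultures were infected with HIV-1, and protection from virus-induced cytopathic effect was read by MTT.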
Background: Cytopathic effects are the visible damage that an infection or toxin causes in cultured cells.

Data set [4] can be described thus: Cytotoxicity against human MT4 cells by MTT assay. In kind it is cell-based. Put shortly: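 Human lymphocyte MT-4 cultures were read by MTT in the MT-4/MTT format.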
On the technique in general: Tetrazolium dyes change colour on reduction, which living cells bring about.

In data set [5] the target is T1, Human immunodeficiency virus type 1 integrase. Put plainly: Inhibition of HIV1 integrase 3'-processing activity.

T1 sequence (Q7ZJM1 whole entry): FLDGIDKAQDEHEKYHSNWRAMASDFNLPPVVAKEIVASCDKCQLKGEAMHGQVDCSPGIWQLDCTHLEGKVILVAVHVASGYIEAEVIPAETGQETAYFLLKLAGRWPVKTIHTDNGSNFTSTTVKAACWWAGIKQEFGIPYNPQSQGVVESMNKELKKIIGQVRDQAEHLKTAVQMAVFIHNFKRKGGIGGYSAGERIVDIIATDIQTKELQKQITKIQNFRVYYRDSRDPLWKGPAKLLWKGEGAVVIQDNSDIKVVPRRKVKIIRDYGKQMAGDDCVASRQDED

Consider `O=C(O)c1cn(CCCO)c2ccc(Cc3ccc(Cl)cc3Cl)cc2c1=O`, for which the IC50 in data set [1] is 0.9 µM; in data set [2] it was 1.3 µM. Moreover, the concentration for a half-maximal effect (EC50) in data set [3] was more than 3.6 µM. The same compound displayed a CC50 in data set [4] of 3.6 µM.

`CCn1cc(C(=O)O)c(=O)c2c1C(=O)C=CC2=O`: the IC50 in data set [1] was determined as 43.7 µM; in data set [2], 58.7 µM. For the same compound, in data set [3], the EC50 was more than 42.8 µM. For the same compound, it took 42.8 µM to reach half-maximal cytotoxicity in data set [4] (CC50).

`O=C(Nc1ccccc1)c1ccc2c(c1)c(=O)c(C(=O)O)cn2CCO`: the half-inhibitory concentration (IC50) in data set [1] and in data set [2] was more than 100 µM in each case. For the same compound, the concentration for a half-maximal effect (EC50) in data set [3] was more than 224 µM. Besides, the CC50 in data set [4] is 224 µM.

With `O=C(O)c1cn(CCO)c2ccc(-c3ccncc3)cc2c1=O`, the results for the IC50 in data set [1], in data set [5] and in data set [2] were 77.6 µM, more than 100 µM and more than 100 µM, respectively. The concentration giving a half-maximal response (EC50) in data set [3] is more than 138 µM. This compound yielded a CC50 in data set [4] of 138 µM.

`O=C(Nc1ccc2c(c1)c(=O)c(C(=O)O)cn2CCO)c1ccccc1`: the IC50 in data set [1] and in data set [2] was more than 100 µM throughout. Moreover, the EC50 in data set [3] is more than 220 µM. The compound also yielded a CC50 in data set [4] of 220 µM.

On to `O=C(O)c1cn(CCO)c2ccc(Cc3cccc(Cl)c3F)cc2c1=O`, for which the CC50 in data set [4] was more than 15 µM.

On to `O=C(O)c1cn(CCO)c2ccc(Cc3ccc(Cl)cc3Cl)cc2c1=O`, for which the IC50 in data set [1] came to 0.07 µM; in data set [2], 0.2 µM. The concentration for a half-maximal effect (EC50) in data set [3] is more than 5.3 µM. Further, it took 5.3 µM to reach half-maximal cytotoxicity in data set [4] (CC50).

Take `CN(C)CCn1cc(C(=O)O)c(=O)c2cc(Cc3ccc(Cl)cc3Cl)ccc21`: the IC50 in data set [1] amounted to 10.8 µM; in data set [2], 24.1 µM. In addition, in data set [3], the EC50 is more than 5.2 µM. This compound came in with a half-maximal cytotoxic concentration (CC50) in data set [4] of 5.2 µM.

As to `O=C(O)c1cn(CCO)c2ccc(Oc3ccc(F)c(Cl)c3)cc2c1=O`, the figures for the IC50 in data set [1], in data set [5] and in data set [2] were 86.9 µM, more than 100 µM and more than 100 µM, respectively. Also, the 50% effective concentration (EC50) in data set [3] was more than 9.9 µM. Further, it took 9.9 µM to reach half-maximal cytotoxicity in data set [4] (CC50).

`O=C(O)c1cn(CCO)c2ccc(Nc3cccc(Cl)c3F)cc2c1=O`: the IC50 in data set [1] and in data set [2] was more than 100 µM each time. For the same compound, in data set [3], the EC50 was more than 27.4 µM. In data set [4], this compound displayed a cytotoxic concentration (CC50) of 27.4 µM.

Consider `CCn1cc(C(=O)O)c(=O)c2c1C(=O)C=C(Sc1ccccc1)C2=O`, for which the half-inhibitory concentration (IC50) in data set [1] turned out to be 4.6 µM; in data set [2], 1.6 µM. Further, the EC50 in data set [3] is more than 30 µM. In data set [4], this compound had a CC50 of 30 µM.

`O=C(O)c1cn(CCCCO)c2ccc(Cc3ccc(Cl)cc3Cl)cc2c1=O`: the figures for the IC50 in data set [1], in data set [5] and in data set [2] were 0.05 µM, 16.6 µM and 0.6 µM, respectively. Also, the half-maximal effective concentration (EC50) in data set [3] is more than 4.2 µM. For the same compound, it took 4.2 µM to reach half-maximal cytotoxicity in data set [4] (CC50).

On to `O=C(O)c1cn(CCO)c2ccc(/C=C/c3ccccc3)cc2c1=O`, for which the IC50 in data set [1] was 71.9 µM; in data set [2], more than 100 µM. Besides, in data set [3], the EC50 was more than 22.6 µM. In data set [4], this compound showed a CC50 of 22.6 µM.

In the case of `CCn1cc(C(=O)O)c(=O)c2cc(Nc3cccc(Cl)c3F)ccc21`, the IC50 in data set [1] was 38 µM; in data set [5] it was more than 100 µM; in data set [2] it was more than 100 µM. The 50% effective concentration (EC50) in data set [3] is more than 9.8 µM. Half-maximal cytotoxicity in data set [4] (CC50) was put at 9.8 µM.

Regarding `CCn1cc(C(=O)O)c(=O)c2c1C(=O)C=C(Nc1ccc(F)c(Cl)c1)C2=O`, the IC50 turned out to be 1 µM in data set [1] and 2.1 µM in data set [2]. For the same compound, the half-maximal effective concentration (EC50) in data set [3] is more than 2.2 µM. The cytotoxic concentration (CC50) in data set [4] was determined as 2.2 µM.

Turning to `O=C(c1ccc2c(c1)c(=O)c(C(=O)O)cn2CCCO)c1ccc(Cl)cc1Cl`, the IC50 in data set [1] was 73.9 µM; in data set [5] it was more than 100 µM; in data set [2], more than 100 µM. Besides, the EC50 in data set [3] was more than 17.5 µM. This compound came in with a CC50 in data set [4] of 17.5 µM.

On to `O=C(c1ccc2c(c1)c(=O)c(C(=O)O)cn2CCO)c1ccc(Cl)cc1Cl`, for which the IC50 in data set [1] was 18.7 µM; in data set [5] it was more than 100 µM; in data set [2], more than 100 µM. Besides, the EC50 in data set [3] was more than 21.1 µM. For the same compound, in data set [4], the CC50 came out at 21.1 µM.

For `COc1cc2c(cc1Cc1cccc(Cl)c1F)c(=O)c(C(=O)O)cn2[C@H](CO)C(C)C`, in data set [3], the EC50 is 0.00037 µM. In data set [4], half-maximal cytotoxicity (CC50) was put at 1.15 µM.

Turning to `COCCn1cc(C(=O)O)c(=O)c2cc(Cc3ccc(Cl)cc3Cl)ccc21`, the concentration for half-maximal inhibition (IC50) in data set [1] was 5.6 µM; in data set [2], 16.5 µM. Besides, the EC50 in data set [3] is more than 4.2 µM. Also, the half-maximal cytotoxic concentration (CC50) in data set [4] came to 4.2 µM.

`CCn1cc(C(=O)O)c(=O)c2c1C(=O)C=C(Nc1cccc(Cl)c1F)C2=O`: the figures for the concentration for half-maximal inhibition (IC50) in data set [1], in data set [5] and in data set [2] were 9.7 µM, more than 100 µM and more than 100 µM, respectively. The EC50 in data set [3] is more than 2.4 µM. Also, in data set [4], the CC50 came out at 2.4 µM.

For the compound `O=C(c1ccc2c(c1)c(=O)c(C(=O)O)cn2CCCCO)c1ccc(Cl)cc1Cl`, the IC50 in data set [1] was 54.9 µM; in data set [5], more than 100 µM; in data set [2], more than 100 µM. The concentration for a half-maximal effect (EC50) in data set [3] is more than 17 µM. For the same compound, the CC50 in data set [4] came out at 17 µM.

As for `O=C(O)c1cn(CCO)c2ccc(-c3ccccc3)cc2c1=O`, the IC50 in data set [1] and in data set [2] was more than 100 µM in each case. For the same compound, the EC50 in data set [3] was more than 44.9 µM. Moreover, in data set [4], half-maximal cytotoxicity (CC50) was put at 44.9 µM.

`O=C(O)c1cn(CCO)c2ccc(Sc3ccccc3)cc2c1=O`: the 50% inhibitory concentration (IC50) in data set [1] is 4.8 µM; in data set [2] it was 18.5 µM. In addition, the EC50 in data set [3] is more than 22.7 µM. Also, in data set [4], half-maximal cytotoxicity (CC50) was put at 22.7 µM.

One may read the IC50 as the point on the concentration scale where inhibition reaches its midpoint. A word on the EC50: it is the concentration that produces a half-maximal response. As usually defined, the CC50 is the concentration that lowers cell viability or growth by half. Higher therefore signals lower toxicity to the cells.
